Measured values as given in ChEMBL document CHEMBL5058577, “EUbOPEN Chemogenomics Library 2 (Multiplex)” (2022).

System: Fibroblast
Test: Multiplex assay against human fibroblast
Type: toxicity, cell-based
How it was run: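 Cells were classed with CellPathfinder machine-learning gating, first as Hoechst high-intensity objects or normal cells, then (normal cells) as healthy, pyknosed or fragmented nuclei, and finally (pyknosed cells) as mitotic or apoptotic. Staining of live cells at seeding used Hoechst33342, BioTracker Green Microtubule Cytoskeleton Dye, MitoTracker Red and Annexin V Alexa Fluor 680, with imaging on a CQ1 microscope at 37°C and 5% CO2 after compound addition. Tubulin, mitochondrial-mass and membrane-permeability phenotypes are per cents of healthy-nucleus cells.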

[1] = 12 h, 1 µM, compound concentration 1 uM, replicate 1
[2] = 12 h, 1 µM, compound concentration 1 uM, replicate 2
[3] = 12 h, 10 µM, compound concentration 10 uM, replicate 1
[4] = 12 h, 10 µM, compound concentration 10 uM, replicate 2
[5] = 24 h, 1 µM, compound concentration 1 uM, replicate 1
[6] = 24 h, 1 µM, compound concentration 1 uM, replicate 2
[7] = 24 h, 10 µM, compound concentration 10 uM, replicate 1
[8] = 24 h, 10 µM, compound concentration 10 uM, replicate 2
[9] = 48 h, 1 µM, compound concentration 1 uM, replicate 1
[10] = 48 h, 1 µM, compound concentration 1 uM, replicate 2
[11] = 48 h, 10 µM, compound concentration 10 uM, replicate 1
[12] = 48 h, 10 µM, compound concentration 10 uM, replicate 2

CN(C)C(=O)Cn1cc(-c2ccc(-c3nnc4ccccn34)cc2)cn1
Population Apoptotic (%) [1]: 57% | Population Fragmented Nuclei (%) [1]: 18% | Population Healthy Nuclei (%) [1]: 60% | Population Hoechst High Intensity Objects (%) [1]: 5% | Population Membrane Permeable-Phenotype (%) [1]: 1% | Population Mitochondria Different-Phenotype (%) [1]: 3% | Population Mitotic Cells (%) [1]: 42% | Population Normal (%) [1]: 94% | Population Pyknosed Nuclei (%) [1]: 21% | Population Tubulin-Different-Phenotype (%) [1]: 22% | Total Cell Count [1]: 139 | Population Apoptotic (%) [2]: 55% | Population Fragmented Nuclei (%) [2]: 20% | Population Healthy Nuclei (%) [2]: 58% | Population Membrane Permeable-Phenotype (%) [2]: 7% | Population Mitochondria Different-Phenotype (%) [2]: 7% | Population Mitotic Cells (%) [2]: 44% | Population Pyknosed Nuclei (%) [2]: 20% | Population Tubulin-Different-Phenotype (%) [2]: 42% | Total Cell Count [2]: 152 | Population Apoptotic (%) [3]: 52% | Population Fragmented Nuclei (%) [3]: 8% | Population Healthy Nuclei (%) [3]: 63% | Population Hoechst High Intensity Objects (%) [3]: 3% | Population Membrane Permeable-Phenotype (%) [3]: 0% | Population Mitochondria Different-Phenotype (%) [3]: 6% | Population Mitotic Cells (%) [3]: 47% | Population Normal (%) [3]: 96% | Population Pyknosed Nuclei (%) [3]: 28% | Population Tubulin-Different-Phenotype (%) [3]: 31% | Total Cell Count [3]: 140 | Population Apoptotic (%) [4]: 39% | Population Fragmented Nuclei (%) [4]: 31% | Population Healthy Nuclei (%) [4]: 38% | Population Hoechst High Intensity Objects (%) [4]: 8% | Population Membrane Permeable-Phenotype (%) [4]: 15% | Population Mitochondria Different-Phenotype (%) [4]: 18% | Population Mitotic Cells (%) [4]: 60% | Population Normal (%) [4]: 91% | Population Pyknosed Nuclei (%) [4]: 29% | Population Tubulin-Different-Phenotype (%) [4]: 70% | Total Cell Count [4]: 123 | Population Apoptotic (%) [5]: 56% | Population Fragmented Nuclei (%) [5]: 23% | Population Healthy Nuclei (%) [5]: 60% | Population Hoechst High Intensity Objects (%) [5]: 0% | Population Membrane Permeable-Phenotype (%) [5]: 2% | Population Mitochondria Different-Phenotype (%) [5]: 1% | Population Mitotic Cells (%) [5]: 43% | Population Normal (%) [5]: 99% | Population Pyknosed Nuclei (%) [5]: 16% | Population Tubulin-Different-Phenotype (%) [5]: 25% | Total Cell Count [5]: 144 | Population Apoptotic (%) [6]: 54% | Population Hoechst High Intensity Objects (%) [6]: 4% | Population Membrane Permeable-Phenotype (%) [6]: 4% | Population Mitochondria Different-Phenotype (%) [6]: 3% | Population Mitotic Cells (%) [6]: 45% | Population Normal (%) [6]: 95% | Population Tubulin-Different-Phenotype (%) [6]: 41% | Total Cell Count [6]: 142 | Population Apoptotic (%) [7]: 65% | Population Fragmented Nuclei (%) [7]: 10% | Population Healthy Nuclei (%) [7]: 65% | Population Hoechst High Intensity Objects (%) [7]: 5% | Population Membrane Permeable-Phenotype (%) [7]: 2% | Population Mitochondria Different-Phenotype (%) [7]: 5% | Population Mitotic Cells (%) [7]: 34% | Population Normal (%) [7]: 94% | Population Pyknosed Nuclei (%) [7]: 24% | Population Tubulin-Different-Phenotype (%) [7]: 25% | Total Cell Count [7]: 140 | Population Apoptotic (%) [8]: 26% | Population Fragmented Nuclei (%) [8]: 36% | Population Healthy Nuclei (%) [8]: 40% | Population Hoechst High Intensity Objects (%) [8]: 9% | Population Membrane Permeable-Phenotype (%) [8]: 10% | Population Mitochondria Different-Phenotype (%) [8]: 6% | Population Mitotic Cells (%) [8]: 73% | Population Normal (%) [8]: 90% | Population Pyknosed Nuclei (%) [8]: 22% | Population Tubulin-Different-Phenotype (%) [8]: 71% | Total Cell Count [8]: 126 | Population Apoptotic (%) [9]: 58% | Population Fragmented Nuclei (%) [9]: 22% | Population Healthy Nuclei (%) [9]: 61% | Population Hoechst High Intensity Objects (%) [9]: 1% | Population Membrane Permeable-Phenotype (%) [9]: 4% | Population Mitochondria Different-Phenotype (%) [9]: 4% | Population Mitotic Cells (%) [9]: 41% | Population Normal (%) [9]: 98% | Population Pyknosed Nuclei (%) [9]: 16% | Population Tubulin-Different-Phenotype (%) [9]: 29% | Total Cell Count [9]: 151 | Population Apoptotic (%) [10]: 42% | Population Fragmented Nuclei (%) [10]: 28% | Population Healthy Nuclei (%) [10]: 52% | Population Hoechst High Intensity Objects (%) [10]: 5% | Population Membrane Permeable-Phenotype (%) [10]: 6% | Population Mitochondria Different-Phenotype (%) [10]: 2% | Population Mitotic Cells (%) [10]: 57% | Population Normal (%) [10]: 94% | Population Pyknosed Nuclei (%) [10]: 18% | Population Tubulin-Different-Phenotype (%) [10]: 46% | Total Cell Count [10]: 147 | Population Apoptotic (%) [11]: 52% | Population Fragmented Nuclei (%) [11]: 16% | Population Healthy Nuclei (%) [11]: 66% | Population Hoechst High Intensity Objects (%) [11]: 2% | Population Membrane Permeable-Phenotype (%) [11]: 0% | Population Mitochondria Different-Phenotype (%) [11]: 2% | Population Mitotic Cells (%) [11]: 47% | Population Normal (%) [11]: 97% | Population Pyknosed Nuclei (%) [11]: 17% | Population Tubulin-Different-Phenotype (%) [11]: 38% | Total Cell Count [11]: 137 | Population Apoptotic (%) [12]: 60% | Population Fragmented Nuclei (%) [12]: 44% | Population Healthy Nuclei (%) [12]: 47% | Population Hoechst High Intensity Objects (%) [12]: 3% | Population Membrane Permeable-Phenotype (%) [12]: 18% | Population Mitochondria Different-Phenotype (%) [12]: 8% | Population Mitotic Cells (%) [12]: 40% | Population Normal (%) [12]: 96% | Population Pyknosed Nuclei (%) [12]: 7% | Population Tubulin-Different-Phenotype (%) [12]: 73% | Total Cell Count [12]: 131
